The values that follow come from publication PMC4629212 (Acta Pharmaceutica Sinica. B, 2015).

Data set [1] concerns HepG-2 cells. The experiment in a line: MTT assay of HepG-2 cell viability. Format: cell-based, human. The following applies: for Inhibition ratios for HepG-2 cell viability: 10 μmol/L compound, 48 h, mean of three independent experiments; for Effect on HepG-2 cell viability (in words): 10 μmol/L. An outline of the steps: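 HepG-2 cells were kept at 37 °C under 5% CO2 and seeded at 5×10^3 cells/well. After 12 h, test compound was added at 10 µmol/L for 48 h. Viability was read by MTT conversion to purple formazan, and the inhibition rate was calculated against untreated cells set as 100%.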
Background: Tetrazolium assays rely on reduction of a dye to a coloured formazan, in cell work by metabolically active cells.

The target of data set [2] is BChE (Equus caballus, UniProt P81908). As to the kind of experiment: BChE inhibition, modified Ellman method. Format: biochemical, equine. To be noted: for inhibition at 50 µM: 0.25 h, read-out: Inhibition ratios for BChE. (In general: DTNB colorimetry detects thiols as they appear.)
The target in data set [3] is T1, AChE (Electrophorus electricus, UniProt O42275). The experiment in a line: biochemical. Further details: species or system Electric Eel. The following applies: for inhibition at 50 µM: 0.25 h, read-out: Inhibition ratios for AChE.
A short description of data set [4]: Metal-chelating study by UV-Vis spectrometry. Format: physicochemical. The procedure, abridged: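 Test compound (20 μmol/L final) was incubated in water for 30 min at room temperature, alone or with CuSO4, FeCl3 or ZnCl2 (each 20 μmol/L final). UV-Vis absorption spectra were then recorded from 200 to 500 nm.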
Data set [5] concerns the target T1, AChE. As to the kind of experiment: Kinetic characterization of AChE inhibition. Format: biochemical, Electric Eel. To be noted: Lineweaver–Burk plots. An outline of the steps:
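Acetylthiocholine hydrolysis by AChE was measured at six substrate concentrations in 0.1 mol/L KH2PO4/K2HPO4 buffer, pH 8.0, with DTNB. Test compound was pre-incubated with the enzyme for 15 min at 37 °C before substrate was added. Absorbance was read at 412 nm, and a parallel no-inhibitor control was run.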

Chain of BChE (P81908 whole entry): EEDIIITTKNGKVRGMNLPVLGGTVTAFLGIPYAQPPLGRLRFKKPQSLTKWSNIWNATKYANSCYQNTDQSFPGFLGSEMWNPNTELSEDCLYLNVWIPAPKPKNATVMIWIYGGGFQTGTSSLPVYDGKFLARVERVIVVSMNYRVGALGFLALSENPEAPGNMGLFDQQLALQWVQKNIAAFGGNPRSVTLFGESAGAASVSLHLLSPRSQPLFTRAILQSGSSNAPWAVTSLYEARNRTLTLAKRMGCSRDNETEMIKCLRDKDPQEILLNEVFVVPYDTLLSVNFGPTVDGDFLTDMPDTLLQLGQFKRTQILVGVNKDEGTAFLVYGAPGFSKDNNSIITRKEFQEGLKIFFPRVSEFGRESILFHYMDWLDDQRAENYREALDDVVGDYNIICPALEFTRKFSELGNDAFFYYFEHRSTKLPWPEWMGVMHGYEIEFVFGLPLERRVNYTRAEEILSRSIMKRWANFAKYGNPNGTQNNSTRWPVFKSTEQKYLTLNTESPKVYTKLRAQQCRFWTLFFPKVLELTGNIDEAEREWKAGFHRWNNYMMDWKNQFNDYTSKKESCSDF
T1 sequence (O42275 24-633): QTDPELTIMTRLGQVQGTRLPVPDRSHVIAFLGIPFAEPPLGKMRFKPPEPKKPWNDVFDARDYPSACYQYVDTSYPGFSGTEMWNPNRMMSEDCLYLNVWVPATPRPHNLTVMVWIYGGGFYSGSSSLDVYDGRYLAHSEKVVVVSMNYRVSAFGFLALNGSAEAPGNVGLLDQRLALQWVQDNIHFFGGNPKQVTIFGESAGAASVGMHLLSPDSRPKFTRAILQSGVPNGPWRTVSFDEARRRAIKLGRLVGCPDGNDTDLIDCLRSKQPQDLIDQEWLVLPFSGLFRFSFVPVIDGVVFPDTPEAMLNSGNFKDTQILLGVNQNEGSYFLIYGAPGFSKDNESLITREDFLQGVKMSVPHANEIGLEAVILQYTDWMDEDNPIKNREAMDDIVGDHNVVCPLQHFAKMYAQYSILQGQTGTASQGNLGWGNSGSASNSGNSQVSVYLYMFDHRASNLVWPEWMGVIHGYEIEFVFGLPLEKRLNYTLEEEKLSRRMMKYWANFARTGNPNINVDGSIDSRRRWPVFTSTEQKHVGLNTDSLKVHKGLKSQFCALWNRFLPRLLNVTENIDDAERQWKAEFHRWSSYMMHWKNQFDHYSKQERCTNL

For the molecule `CCCCNC(=O)COc1cc(O)c2c(=O)c(-c3ccc(O)cc3)coc2c1` [Compound 4a, N-butyl-2-(5-hydroxy-3-(4-hydroxyphenyl)-4-oxo-4H-chromen-7-yloxy)acetamide], the “Inhibition ratios for HepG-2 cell viability” value in data set [1] came out at 6.40%. Besides, the inhibition at 50 µM worked out at 1.19 ± 0.59% in data set [2] and 7.88 ± 3.58% in data set [3].
For `CN(C)CCNC(=O)COc1cc(O)c2c(=O)c(-c3ccc(O)cc3)coc2c1.Cl` [Compound 4b, N-(2-(dimethylamino)ethyl)-2-(5-hydroxy-3-(4-hydroxyphenyl)-4-oxo-4H-chromen-7-yloxy)acetamide hydrochloride], in data set [1], the “Effect on HepG-2 cell viability (in words)” value is “no obvious effect on cell viability” and the “Inhibition ratios for HepG-2 cell viability” value came out at 1.53%. For the same molecule, the “Metal-chelating ability (overall)” value in data set [4] was “potent metal-chelating ability”. Moreover, the “Chelation of Cu^2+ (UV-Vis spectrum change)” value in data set [4] (20 μmol/L compound, 20 μmol/L Cu^2+, in water) was “poor chelating ability”. Also, the “Inhibition type of AChE” value in data set [5] is on record as “mixed-type inhibition”. Also, in data set [2], the IC50 is more than 50 µM and the inhibition at 50 µM amounted to 26.1 ± 2.52%. Further, in data set [3], the midpoint of inhibition, the IC50, lay at 2.75 ± 0.28 µM and the inhibition at 50 µM amounted to 90.4 ± 1.23%.
With `Cl.NCCCNC(=O)COc1cc(O)c2c(=O)c(-c3ccc(O)cc3)coc2c1` [Compound 4c, N-(3-aminopropyl)-2-(5-hydroxy-3-(4-hydroxyphenyl)-4-oxo-4H-chromen-7-yloxy)acetamide hydrochloride], the “Inhibition ratios for HepG-2 cell viability” value in data set [1] turned out to be 14.57%. Further, the inhibition at 50 µM in data set [2] turned out to be 13.8 ± 1.05%; in data set [3] it was 37 ± 2.07%.
For the molecule `Cl.NCCCCNC(=O)COc1cc(O)c2c(=O)c(-c3ccc(O)cc3)coc2c1` [Compound 4d, N-(4-aminobutyl)-2-(5-hydroxy-3-(4-hydroxyphenyl)-4-oxo-4H-chromen-7-yloxy)acetamide hydrochloride], in data set [1], the “Inhibition ratios for HepG-2 cell viability” value stood at 1.17%. The inhibition at 50 µM amounted to 9.02 ± 0.23% in data set [2] and 34.5 ± 2.76% in data set [3].
Turning to `Cl.O=C(COc1cc(O)c2c(=O)c(-c3ccc(O)cc3)coc2c1)NCCCCN1CCNCC1` [Compound 4e, 2-(5-hydroxy-3-(4-hydroxyphenyl)-4-oxo-4H-chromen-7-yloxy)-N-(4-(piperazin-1-yl)butyl)acetamide hydrochloride], in data set [1], the “Inhibition ratios for HepG-2 cell viability” value was 8.51%. Also, the values for the inhibition at 50 µM in data set [2] and in data set [3] were 11.7 ± 0.82% and 19.3 ± 1.87%, respectively.
Consider `Cl.NCCCNCCCNC(=O)COc1cc(O)c2c(=O)c(-c3ccc(O)cc3)coc2c1` [Compound 4f, N-(3-(3-aminopropylamino)propyl)-2-(5-hydroxy-3-(4-hydroxyphenyl)-4-oxo-4H-chromen-7-yloxy)acetamide hydrochloride], for which, in data set [1], the “Inhibition ratios for HepG-2 cell viability” value stood at 11.74%. Also, the inhibition at 50 µM in data set [2] was 9.52 ± 1.48%; in data set [3], 10.2 ± 0.44%.
On to `Cl.NCCCNCCCCNC(=O)COc1cc(O)c2c(=O)c(-c3ccc(O)cc3)coc2c1` [Compound 4g, N-(4-(3-aminopropylamino)butyl)-2-(5-hydroxy-3-(4-hydroxyphenyl)-4-oxo-4H-chromen-7-yloxy)acetamide hydrochloride], for which the “Inhibition ratios for HepG-2 cell viability” value in data set [1] is 16.72%. In addition, the inhibition at 50 µM is 17.9 ± 2.83% in data set [2] and 16.5 ± 1.36% in data set [3].
Regarding `Cl.NCCCCNCCCCNC(=O)COc1cc(O)c2c(=O)c(-c3ccc(O)cc3)coc2c1` [Compound 4h, N-(4-(4-aminobutylamino)butyl)-2-(5-hydroxy-3-(4-hydroxyphenyl)-4-oxo-4H-chromen-7-yloxy)acetamide hydrochloride], in data set [1], the “Effect on HepG-2 cell viability (in words)” value is “no obvious effect on cell viability” and the “Inhibition ratios for HepG-2 cell viability” value stood at 16.30%. Besides, in data set [2], the IC50 was more than 50 µM and the inhibition at 50 µM was determined as 39.2%. Also, the “Inhibition ratios for BChE” value in data set [2] (50 μmol/L compound, mean±SEM of two experiments, BChE from equine serum) was determined as 39.20±5.64%. In data set [3], the IC50 was found to be 46.6 ± 3.87 µM and the inhibition at 50 µM was determined as 51 ± 0.55%.
As for `O=c1c(-c2ccc(O)cc2)coc2cc(O)cc(O)c12` [Genistein, reference compound], the IC50 in data set [2] and in data set [3] was more than 100 µM throughout. The inhibition at 100 µM in data set [3] (read-out: Inhibition of AChE activity) was less than 50%.
`Nc1c2c(nc3ccccc13)CCCC2` [Tacrine, reference compound]: the “Inhibition ratios for HepG-2 cell viability” value in data set [1] is on record as 57.35%.

By IC50 is commonly meant the concentration that gives 50% inhibition. Lower therefore signals inhibition by little substance.
